Data reported in ChEMBL document CHEMBL1154855 (Eur J Med Chem, 2010).
In brackets after ≈: the same amount, converted by molar mass.

What was measured:
Streptococcus viridans = test: Antibacterial activity against Streptococcus viridans after 24 hrs by broth microdilution method; type: functional; conditions: Streptococcus viridans, 24 h; read-out: MIC
In short: (§1)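 Clinical isolates. Each dilution received 100 μl of 0.5 McFarland fresh culture. Solvent (DMSO), growth and standard controls were included. Tubes were incubated at 37 °C for 24 h. MIC is the highest dilution showing no turbidity. Tests were run in triplicate, with at least two repetitions.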

Proteus mirabilis = test: Antibacterial activity against Proteus mirabilis after 24 hrs by broth microdilution method; type: functional; conditions: Proteus mirabilis, 24 h; read-out: MIC; in short: as §1
Escherichia coli = test: Antibacterial activity against Escherichia coli after 24 hrs by broth microdilution method; type: functional; conditions: Escherichia coli, 24 h; read-out: MIC; in short: as §1
Klebsiella pneumoniae = test: Antibacterial activity against Klebsiella pneumoniae after 24 hrs by broth microdilution method; type: functional; conditions: Klebsiella pneumoniae, 24 h; read-out: MIC; in short: as §1
HEL [1] = test: Cytotoxicity against Herpes simplex virus 2 G infected HEL cells by trypan blue exclusion method; type: cell-based; conditions: human, hel
In short: (§2)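 Uninfected confluent cultures were run in parallel with the infected cultures. Medium was replaced by 1 ml maintenance medium with serial compound concentrations; cell controls received no compound. Cultures were incubated at 37 °C. After 2 and 7 days, compound was withdrawn and viability was determined by trypan blue exclusion.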

Feline coronavirus = test: Antiviral activity against Feline coronavirus infected in cat CRFK cells assessed as protection from virus-induced cytopathogenicity by MTT assay; type: functional, organism-based; conditions: Alphacoronavirus 1, CRFK
Coxsackievirus B4 [2] = test: Antiviral activity against Human coxsackievirus B4 infected in human HeLa cells assessed as protection from virus-induced cytopathogenicity after 2 days by MTT assay; type: functional, organism-based; conditions: Enterovirus B, 48 h
MDCK [3] = test: Cytotoxicity against Influenza A virus subtype H1N1 infected MDCK cells by trypan blue exclusion method; type: cell-based, Canis lupus familiaris; conditions: dog
[4] = system: Respiratory syncytial virus; test: Antiviral activity against Respiratory syncytial virus infected in human HeLa cells assessed as protection from virus-induced cytopathogenicity after 4 days by MTT assay; type: functional, organism-based; conditions: 96 h
[5] = system: Mammalian orthoreovirus 1; test: Antiviral activity against Reovirus 1 infected in african green monkey Vero cells assessed as protection from virus-induced cytopathogenicity after 6 to 7 days by MTT assay; type: functional, organism-based; conditions: Mammalian orthoreovirus 1, Vero
Human alphaherpesvirus 1 [6] = test: Antiviral activity against acyclovir-sensitive Herpes simplex virus 1 KOS infected in HEL cells assessed as protection from virus-induced cytopathogenicity after 2 to 3 days by MTT assay; type: functional, organism-based; conditions: Human alphaherpesvirus 1, KOS
Vero [7] = test: Cytotoxicity against PIV 3 infected african green monkey Vero cells by trypan blue exclusion method; type: cell-based; conditions: chlorocebus sabaeus, vero; in short: as §2
Human alphaherpesvirus 1 [8] = test: Antiviral activity against Herpes simplex virus 1 KOS infected in HEL cells assessed as protection from virus-induced cytopathogenicity after 2 to 3 days by MTT assay; type: functional, organism-based; conditions: Human alphaherpesvirus 1, KOS
Human respirovirus 3 = test: Antiviral activity against PIV 3 infected in african green monkey Vero cells assessed as protection from virus-induced cytopathogenicity after 6 to 7 days by MTT assay; type: functional, organism-based; conditions: Human respirovirus 3, Vero
HeLa [9] = test: Cytotoxicity against Human coxsackievirus B4 infected human HeLa cells by trypan blue exclusion method; type: cell-based; conditions: hela; in short: as §2
Human alphaherpesvirus 2 = test: Antiviral activity against Herpes simplex virus 2 G infected in HEL cells assessed as protection from virus-induced cytopathogenicity after 2 to 3 days by MTT assay; type: functional, organism-based; conditions: Human alphaherpesvirus 2, strain G
HeLa [10] = test: Cytotoxicity against Respiratory syncytial virus infected human HeLa cells by trypan blue exclusion method; type: cell-based; conditions: hela; in short: as §2
Sindbis virus = test: Antiviral activity against Sindbis virus infected in african green monkey Vero cells assessed as protection from virus-induced cytopathogenicity after 2 to 3 days by MTT assay; type: functional, organism-based
Punta Toro virus = test: Antiviral activity against Punta Toro virus infected in african green monkey Vero cells assessed as protection from virus-induced cytopathogenicity by MTT assay; type: functional, organism-based
MDCK [11] = test: Cytotoxicity against Influenza B virus infected MDCK cells by trypan blue exclusion method; type: cell-based, Canis lupus familiaris; conditions: dog
[12] = Cytotoxicity against Feline herpesvirus infected cat CRFK cells by trypan blue exclusion method; type: cell-based, Felis catus; conditions: crfk; in short: as §2
Influenza A virus [13] = test: Antiviral activity against Influenza A virus H3N2 infected in MDCK cells assessed as protection from virus-induced cytopathogenicity after 6 to 7 days by MTT assay; type: functional, organism-based
Influenza A virus [14] = test: Antiviral activity against Influenza A virus H1N1 infected in MDCK cells assessed as protection from virus-induced cytopathogenicity after 6 to 7 days by MTT assay; type: functional, organism-based
HeLa [15] = test: Cytotoxicity against VSV infected human HeLa cells by trypan blue exclusion method; type: cell-based; conditions: hela; in short: as §2
Vero [16] = test: Cytotoxicity against Punta Toro virus infected african green monkey Vero cells by trypan blue exclusion method; type: cell-based; conditions: chlorocebus sabaeus, vero; in short: as §2
Vero [17] = test: Cytotoxicity against Human coxsackievirus B4 infected african green monkey Vero cells by trypan blue exclusion method; type: cell-based; conditions: chlorocebus sabaeus, vero; in short: as §2
Vero [18] = test: Cytotoxicity against Reovirus 1 infected african green monkey Vero cells by trypan blue exclusion method; type: cell-based; conditions: chlorocebus sabaeus, vero; in short: as §2
[19] = system: Vesicular stomatitis virus; test: Antiviral activity against VSV infected in human HeLa cells assessed as protection from virus-induced cytopathogenicity after 1 to 2 days by MTT assay; type: functional, organism-based
HEL [20] = test: Cytotoxicity against Herpes simplex virus 1 KOS infected HEL cells by trypan blue exclusion method; type: cell-based; conditions: human, hel; in short: as §2
HEL [21] = test: Cytotoxicity against VSV infected HEL cells by trypan blue exclusion method; type: cell-based; conditions: human, hel; in short: as §2
HEL [22] = test: Cytotoxicity against acyclovir-sensitive Herpes simplex virus 1 KOS infected HEL cells by trypan blue exclusion method; type: cell-based; conditions: human; in short: as §2
Influenza B virus = test: Antiviral activity against Influenza B virus infected in MDCK cells assessed as protection from virus-induced cytopathogenicity after 6 to 7 days by MTT assay; type: functional, organism-based
[23] = Cytotoxicity against Feline coronavirus infected cat CRFK cells by trypan blue exclusion method; type: cell-based, Felis catus; conditions: crfk; in short: as §2
HEL [24] = test: Cytotoxicity against Vaccinia virus infected HEL cells by trypan blue exclusion method; type: cell-based; conditions: human, hel; in short: as §2
MDCK [25] = test: Cytotoxicity against Influenza A virus subtype H3N2 infected MDCK cells by trypan blue exclusion method; type: cell-based, Canis lupus familiaris; conditions: dog
Felid alphaherpesvirus 1 = test: Antiviral activity against Feline herpesvirus infected in cat CRFK cells assessed as protection from virus-induced cytopathogenicity by MTT assay; type: functional, organism-based; conditions: Felid alphaherpesvirus 1, CRFK
Vero [26] = test: Cytotoxicity against Sindbis virus infected african green monkey Vero cells by trypan blue exclusion method; type: cell-based; conditions: chlorocebus sabaeus, vero; in short: as §2
Coxsackievirus B4 [27] = test: Antiviral activity against Human coxsackievirus B4 infected in african green monkey Vero cells assessed as protection from virus-induced cytopathogenicity after 2 days by MTT assay; type: functional, organism-based; conditions: Enterovirus B, 48 h
[28] = Cytotoxicity against HIV1 3B-infected human MT4 cells by MTT assay; type: cell-based; conditions: MT4 cells infected with HIV-1 3B
In short: (§3)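 MT-4 cells (3 × 10^4 per well) were cultured in microdilution trays with various concentrations of compound, then incubated 5 days at 37 °C, and viable cell number was read by MTT.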

[29] = system: Human immunodeficiency virus 2; test: Antiviral activity against HIV2 ROD infected in human MT4 cells assessed as protection from virus-induced cytopathogenicity after 5 days by MTT assay; type: functional, organism-based; conditions: Human immunodeficiency virus 2, ISOLATE ROD, MT4, 120 h
In short: (§4)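 MT-4 cells at 3 × 10^4 per well were infected with HIV (IIIB or ROD) at 50% cell culture infective doses. Graded compound concentrations were added immediately after infection. Plates were incubated for 5 days at 37 °C and viable cells were counted by MTT.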

[30] = system: Human immunodeficiency virus 1; test: Antiviral activity against HIV1 3B-infected in human MT4 cells assessed as protection from virus-induced cytopathogenicity after 5 days by MTT assay; type: functional, organism-based; conditions: Human immunodeficiency virus 1, 3B, MT4, 120 h; in short: as §4
[31] = Cytotoxicity against HIV2 ROD infected human MT4 cells by MTT assay; type: cell-based; conditions: MT4 cells infected with HIV-2 ROD; in short: as §3
[32] = system: Vesicular stomatitis virus; test: Antiviral activity against VSV infected in HEL cells assessed as protection from virus-induced cytopathogenicity after 1 to 2 days by MTT assay; type: functional, organism-based

Compound | MIC (Streptococcus viridans) | MIC (Proteus mirabilis) | CC50 (HEL [1]) | EC50 (Feline coronavirus) | EC50 (Coxsackievirus B4 [2]) | CC50 (MDCK [3]) | EC50 [4] | EC50 [5] | EC50 (Human alphaherpesvirus 1 [6]) | CC50 (Vero [7]) | EC50 (Human alphaherpesvirus 1 [8]) | EC50 (Human respirovirus 3) | CC50 (HeLa [9]) | EC50 (Human alphaherpesvirus 2) | CC50 (HeLa [10]) | EC50 (Sindbis virus) | EC50 (Punta Toro virus) | CC50 (MDCK [11]) | CC50 [12] | EC50 (Influenza A virus [13]) | further results
CC1(C)S[C@@H]2[C@H](NC(=O)[C@H](N)c3ccccc3)C(=O)N2[C@H]1C(=O)O [AMPICILLIN TRIHYDRATE] | > 2.47 µM | 1.23 µM |  |  |  |  |  |  |  |  |  |  |  |  |  |  |  |  |  |  | MIC (Escherichia coli): 1.23 µM; MIC (Klebsiella pneumoniae): 0.6 µM
COc1cc(/C=C/C(=O)CC(=O)/C=C/c2ccc(O)c(OC)c2)ccc1O [CURCUMIN] | 2.47 µM (≈ 0.91 µg/mL) | 1.23 µM (≈ 0.453 µg/mL) | > 2 nM | > 271 nM | > 10 nM | > 92 nM | > 10 nM | > 10 nM | 10 nM | 54 nM | > 10 nM | > 10 nM | ≥ 10 nM | 10 nM | ≥ 10 nM | > 10 nM | > 10 nM | > 92 nM | > 271 nM | > 271 nM | EC50 (Influenza A virus [14]): > 271 nM; CC50 (HeLa [15]): ≥ 10 nM; CC50 (Vero [16]): 54 nM; CC50 (Vero [17]): 54 nM; CC50 (Vero [18]): 54 nM; EC50 [19]: > 10 nM; CC50 (HEL [20]): ≥ 10 nM; CC50 (HEL [21]): > 2 nM; CC50 (HEL [22]): > 2 nM; EC50 (Influenza B virus): > 271 nM; CC50 [23]: > 271 nM; CC50 (HEL [24]): > 2 nM; CC50 (MDCK [25]): > 92 nM; EC50 (Felid alphaherpesvirus 1): > 271 nM; CC50 (Vero [26]): 54 nM; EC50 (Coxsackievirus B4 [27]): > 10 nM
COc1cc(/C=C/C(=O)C(CCOC(=O)CCC(NC(=O)c2ccc(NCc3cnc4nc(N)[nH]c(=O)c4n3)cc2)C(=O)O)C(=O)/C=C/c2ccc(O)c(OC)c2)ccc1O (centres undefined) |  | 0.09 µM (≈ 0.0752 µg/mL) | > 11 nM | > 11 nM | > 11 nM | > 11 nM | > 11 nM | > 11 nM | > 11 nM | > 11 nM | > 11 nM | > 11 nM | > 11 nM | > 11 nM | > 11 nM | > 11 nM | > 11 nM | > 11 nM | > 11 nM | > 11 nM | EC50 (Influenza A virus [14]): > 11 nM; CC50 [28]: > 63 nM; CC50 (HeLa [15]): > 11 nM; CC50 (Vero [17]): > 11 nM; IC50 [29]: 65 nM; CC50 (Vero [18]): > 11 nM; IC50 [30]: 63 nM; EC50 [19]: > 11 nM; CC50 (HEL [20]): > 11 nM; CC50 (HEL [21]): > 11 nM; CC50 [31]: > 65 nM; CC50 (HEL [22]): > 11 nM; EC50 (Influenza B virus): > 11 nM; EC50 [32]: > 11 nM; CC50 [23]: > 11 nM; CC50 (HEL [24]): > 11 nM; CC50 (MDCK [25]): > 11 nM; EC50 (Felid alphaherpesvirus 1): > 11 nM; CC50 (Vero [26]): > 11 nM; EC50 (Coxsackievirus B4 [27]): > 11 nM
